Values after ≈ are worked out from the molar mass of the structure shown.
Tests used:
[1] = Inhibition of human recombinant full-length OGA transcript variant 1 expressed in HEK293T cells using FM-GlcNAc as substrate preincubated for 60 mins followed by addition of substrate and measured after 6 hrs by fluorescence assay
Procedure, shortened: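 Full-length human OGA, 2 nM, preincubated with compound for 60 min at room temperature. FM-GlcNAc substrate at 100 μM final, in 200 mM citrate/phosphate pH 7.2 with 0.005% Tween-20 and ≤1% DMSO. Run 6 h at room temperature, stopped with 500 mM carbonate pH 11.0. Fluorescence read at 485/538 nm. IC50 and Hill coefficient from least-squares fit, normalised to no-inhibitor and saturating reference controls.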

Protein O-GlcNAcase = Protein O-GlcNAcase (Homo sapiens, UniProt O60502); test: Inhibition of OGA in HEK293 cells induced with human Tau […] mutant assessed as increase in O-GlcNAcylated protein levels measured after 6 hrs by Hoechst 33342 dye based fluorescence analysis; format: cell-based
Procedure, shortened: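 Janssen HEK293 line inducible for P301L human Tau 2N4R, seeded two days before at 4000 cells/well in low-glucose assay medium. Compound exposure 6 h with 0.2% DMSO. Cells fixed with 4% PFA, permeabilized, then stained with CTD110.6 anti-O-GlcNAc (1/1000, 4 °C overnight) and a fluorescent secondary. Readout was 488 nm intensity over nine fields; Hoechst nuclei counted. Thiamet-G 200 μM defined maximum. IC50 by nonlinear regression.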

[2] = Inhibition of clostridium perfringens OGA using FM-GlcNAc as substrate preincubated for 60 mins followed by addition of substrate and measured after 6 hrs by fluorescence assay
in vitro [3] = conditions: human, liver microsomes, CLH
P-gp (MDR1) = test: Efflux ratio of apparent permeability across basolateral to apical over apical to basolateral side in MDCK2-MDR1 cells at 5 uM measured after 120 mins in absence of P-gp inhibitor GF120918 by LC-MS/MS analysis; conditions: dog, MDCK-MDR1
in vitro [4] = conditions: mouse, liver microsomes, CLH
[5] = Dissociation constant, pKa of the compound; format: physicochemical
[6] = Kinetic solubility of compound at pH 7.4; format: physicochemical; conditions: buffer, read-out: Kinetic_solubility
[7] = Kinetic solubility of compound at pH 2; format: physicochemical; conditions: buffer, read-out: Kinetic_solubility
[8] = AUC (0 to last) in male CD1 mouse at 30 mg/kg, po compound dissolved in water measured after 24 hrs by LC-MS/MS analysis; format: ADME, organism-based; set-up: route oral, time 24 hrs, dose 30 mg/kg; conditions: in vivo
Procedure, shortened: (§1)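 Three male CD1 mice per arm; oral solution in water adjusted to about pH 4. Blood taken at 0.5, 1, 2, 4, 7 and 24 h. Plasma protein-precipitated with acetonitrile and the supernatant quantified by qualified LC-MS/MS.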

[9] = Volume of distribution at steady state in male CD1 mouse at 1 mg/kg, iv compound dissolved in saline measured after 24 hrs by LC-MS/MS analysis; format: ADME, organism-based; conditions: in vivo, read-out: Vdss
Procedure, shortened: (§2)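 Single 1 mg/kg iv dose in 0.9% saline to three male CD1 mice. Blood sampled at 0.117, 0.333, 1, 2, 4, 7 and 24 h. Plasma prepared by acetonitrile protein precipitation and analysed by qualified LC-MS/MS.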

[10] = Clearance in male CD1 mouse at 1 mg/kg, iv compound dissolved in saline measured after 24 hrs by LC-MS/MS analysis; format: ADME, organism-based; conditions: in vivo; procedure, shortened: as §2
[11] = Cmax in male CD1 mouse at 30 mg/kg, po compound dissolved in water measured after 24 hrs by LC-MS/MS analysis; format: ADME, organism-based; set-up: route oral, dose 30 mg/kg, time 24 hrs; conditions: in vivo; procedure, shortened: as §1
[12] = Oral bioavailability in male CD1 mouse at 30 mg/kg, compound dissolved in water measured after 24 hrs by LC-MS/MS analysis; format: ADME, organism-based; conditions: in vivo
Procedure, shortened: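 Male CD1 mice, three per arm: 1 mg/kg iv in 0.9% saline and 30 mg/kg po as a solution in water adjusted to about pH 4. Serial blood to 24 h. Plasma levels measured by LC-MS/MS after acetonitrile precipitation. Bioavailability derived from iv and po exposure.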

Chain of Protein O-GlcNAcase (O60502 whole entry, looked up, stated change not applied): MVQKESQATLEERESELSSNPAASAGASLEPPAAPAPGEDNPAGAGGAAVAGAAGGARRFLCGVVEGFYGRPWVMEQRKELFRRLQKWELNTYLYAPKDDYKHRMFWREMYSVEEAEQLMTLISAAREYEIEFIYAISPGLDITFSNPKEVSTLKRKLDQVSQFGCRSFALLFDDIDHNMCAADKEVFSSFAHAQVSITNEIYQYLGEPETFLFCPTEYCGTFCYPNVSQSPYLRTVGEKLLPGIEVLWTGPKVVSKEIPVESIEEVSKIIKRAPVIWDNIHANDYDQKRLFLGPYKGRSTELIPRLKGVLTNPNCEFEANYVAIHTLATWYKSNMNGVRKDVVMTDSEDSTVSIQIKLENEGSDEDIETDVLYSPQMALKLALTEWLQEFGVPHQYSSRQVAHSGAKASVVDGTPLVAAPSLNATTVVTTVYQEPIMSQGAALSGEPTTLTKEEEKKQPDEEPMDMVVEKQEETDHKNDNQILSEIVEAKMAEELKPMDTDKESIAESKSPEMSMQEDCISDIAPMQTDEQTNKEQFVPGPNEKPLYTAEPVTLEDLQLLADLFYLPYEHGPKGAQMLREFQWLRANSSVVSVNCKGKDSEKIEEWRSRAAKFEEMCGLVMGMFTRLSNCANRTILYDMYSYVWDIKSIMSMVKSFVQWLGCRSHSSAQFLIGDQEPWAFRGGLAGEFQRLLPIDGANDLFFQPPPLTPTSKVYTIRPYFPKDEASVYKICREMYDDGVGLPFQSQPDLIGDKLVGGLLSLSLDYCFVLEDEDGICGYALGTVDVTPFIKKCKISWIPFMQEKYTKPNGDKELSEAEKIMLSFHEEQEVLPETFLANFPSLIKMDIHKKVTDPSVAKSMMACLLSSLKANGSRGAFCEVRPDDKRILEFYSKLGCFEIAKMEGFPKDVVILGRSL

Compound | IC50 [1] [µM] | IC50 (Protein O-GlcNAcase) [µM] | other results
Cc1cc(N2CCC3(CCN(Cc4ccc5c(c4)OCO5)C3)C2)n2ncnc2n1 (configuration not stated) | 0.129 | > 1 | 
CC(=O)Nc1ncc(CN2CCC3(CCC(Cc4cc(C)nc(C)c4)C3)C2)s1 (configuration not stated) | 0.309 | 0.537 | 
CC(=O)Nc1ncc(CN2CC3(CCN(c4cc(C)nc5ncnn45)C3)C2)s1 | 0.034 | 10 | IC50 [2]: 3.3 µM
CC(=O)Nc1ncc(CN2CC[C@]3(C2)C[C@@H](Cc2cc(C)nc(C)c2)C3)s1 | 0.209 | 0.295 | 
CC(=O)Nc1ncc(CN2CCC3(C2)CN(c2cc(C)nc4ncnn24)C3)s1 | 0.041 | 9.33 | 
CC(=O)Nc1ncc(CN2CC[C@]3(C2)C[C@@H](Oc2cc(C)nc(C)c2)C3)s1 | 0.55 |  | 
CC(=O)Nc1ncc(CN2CCC3(CCN(c4cc(C)nc5ncnn45)C3)C2)s1 (configuration not stated) | 0.004 | 0.575 | microsomal CLint at 1 h, 1 µM (in vitro [3]): < 8 µL/min/mg; efflux ratio at 2 h, 5 µM (P-gp (MDR1)): 13.5; microsomal CLint at 1 h, 1 µM (in vitro [4]): < 13 µL/min/mg; IC50 [2]: 0.29 µM
CC(=O)Nc1ncc(CN2CC[C@]3(C2)C[C@H](Oc2cc(C)nc(C)c2)C3)s1 | 1 |  | 
CC(=O)Nc1ncc(CN2CCC3(CCC(COc4cc(C)nc(C)c4)C3)C2)s1 (configuration not stated) | 0.135 | 0.501 | 
CC(=O)Nc1ncc(CN2CC[C@]3(C2)C[C@H](Cc2cc(C)nc(C)c2)C3)s1 | 0.204 | 0.24 | 
CC(=O)Nc1ncc(CN2CCC3(CCC(c4cc(C)nc(C)c4)C3)C2)s1 (configuration not stated) | 0.066 | 0.214 | 
CC(=O)Nc1ncc(CN2CCC3(CC(c4cc(C)nc(C)c4)CO3)C2)s1 (configuration not stated) | 0.021 | 0.603 | 
CC(=O)Nc1ncc(CN2CCC3(CCN(c4cc(C)nc(C)c4)C3)C2)s1 (racemic) | 0.006 | 0.141 | microsomal CLint at 1 h, 1 µM (in vitro [3]): < 8 µL/min/mg; pKa [5]: 10.4; efflux ratio at 2 h, 5 µM (P-gp (MDR1)): 1.6; microsomal CLint at 1 h, 1 µM (in vitro [4]): < 8 µL/min/mg
CC(=O)Nc1ncc(CN2CCC3(CCN(c4cc(C)nc(C)n4)C3)C2)s1 (racemic) | 0.013 | 0.17 | 
CC(=O)Nc1ncc(CN2CCC3(CCN(c4cc(C)nc5ccccc45)C3)C2)s1 (racemic) | 0.009 | 0.039 | solubility kinetic [6]: 71 µM (≈ 29.9 µg/mL); solubility kinetic [7]: 87 µM (≈ 36.7 µg/mL)
Cc1cc(N2CCC3(CCN(Cc4ccc5sc(C)nc5c4)C3)C2)n2ncnc2n1 (racemic) | 0.022 | > 1 | 
CC(=O)Nc1ncc(CN2CCC3(CCN(c4cc(C)nc(C(F)(F)F)c4)C3)C2)s1 (racemic) | 0.019 | 0.38 | microsomal CLint at 1 h, 1 µM (in vitro [3]): 46 µL/min/mg; efflux ratio at 2 h, 5 µM (P-gp (MDR1)): 32.2; microsomal CLint at 1 h, 1 µM (in vitro [4]): 55 µL/min/mg
CC(=O)Nc1ncc(CN2CCC3(CC(COc4cc(C)nc(C)c4)C3)C2)s1 (racemic) | 0.316 |  | 
CC(=O)Nc1ncc(CN2CC[C@]3(C[C@H](Oc4cc(C)nc(C)c4)CO3)C2)s1 (racemic) | 0.03 | 0.537 | 
CC(=O)Nc1ncc(CN2CCC3(CC(c4cc(C)nc(C)c4)C3)C2)s1 (racemic) | 0.036 | 0.182 | 
CC(=O)Nc1ncc(CN2CCC3(CCN(c4cc(C)n5ccnc5n4)C3)C2)s1 (racemic) | 0.001 | 0.437 | microsomal CLint at 1 h, 1 µM (in vitro [3]): < 8 µL/min/mg; efflux ratio at 2 h, 5 µM (P-gp (MDR1)): 1.2; microsomal CLint at 1 h, 1 µM (in vitro [4]): 16 µL/min/mg
Cc1cc(N2CCC3(CCNC3)C2)n2ncnc2n1 (racemic) | 3.24 | > 10 | 
COc1cc(N2CCC3(CCN(Cc4cnc(NC(C)=O)s4)C3)C2)cc(C)n1 (racemic) | 0.006 | 0.056 | microsomal CLint at 1 h, 1 µM (in vitro [3]): < 8 µL/min/mg; efflux ratio at 2 h, 5 µM (P-gp (MDR1)): 27.7; microsomal CLint at 1 h, 1 µM (in vitro [4]): 12 µL/min/mg
CC(=O)Nc1ncc(CN2CCC3(CCN(c4cc(C)cc(C)n4)C3)C2)s1 (racemic) | 0.004 | 0.046 | microsomal CLint at 1 h, 1 µM (in vitro [3]): 101 µL/min/mg; efflux ratio at 2 h, 5 µM (P-gp (MDR1)): 24.8; microsomal CLint at 1 h, 1 µM (in vitro [4]): 264 µL/min/mg
Cc1cc(N2CCC3(CCN(Cc4ccc5nccnc5c4)C3)C2)n2ncnc2n1 (racemic) | 0.074 | > 10 | 
CC(=O)Nc1ncc(CN2CC[C@]3(C[C@@H](Oc4cc(C)nc(C)c4)CO3)C2)s1 (racemic) | 0.209 |  | 
CC(=O)Nc1ncc(CN2CCC3(CCN(c4cc(C)nc5ccccc45)C3)C2)s1 (single isomer, unassigned; (+)) | 0.005 | 0.017 | microsomal CLint at 1 h, 1 µM (in vitro [3]): < 8 µL/min/mg; AUC(0-t) at 24 h [8]: 1940 ng·h/mL; Vd [9]: 17.8 L/kg; clearance [10]: 55.8 mL/min/kg; microsomal CLint at 1 h, 1 µM (in vitro [4]): 15 µL/min/mg; Cmax [11]: 331 ng/mL; bioavailability [12]: 23.1%
CC(=O)Nc1ncc(CN2CCC3(CCN(c4cc(C)nc5ccccc45)C3)C2)s1 (single isomer, unassigned; (-)) | 0.025 | 0.263 | 
